We go through 1 compound from ChEMBL document CHEMBL4813947, “New dual ATP-competitive inhibitors of bacterial DNA gyrase and topoisomerase IV active against ESKAPE pathogens” (Eur J Med Chem, 2021).

Data set [1] deals with Staphylococcus aureus. The experiment in a line: Ratio of MIC for vancomycin-resistant Staphylococcus aureus ATCC 700699 harboring GyrB R144I mutant to MIC for vancomycin-resistant wild type Staphylococcus aureus ATCC 700699. The class given is functional.
Data set [2] is described as follows: Inhibition of Escherichia coli topoisomerase assessed as reduction in relaxation of supercoiled pNO1 DNA measured after 30 mins by fluorescence assay. In short, it runs like this: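 Enzyme run per an earlier-reported procedure; IC50 fitted from seven inhibitor concentrations, mean of three independent measurements.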
Data set [3] concerns MCF7. Description: Cytotoxicity against human MCF-7 cells upto 100 uM by lactate dehydrogenase assay. The class given is cell-based. In short, it runs like this: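 HepG2 or MCF-7 cells grown in EMEM with 2 mM L-glutamine, penicillin/streptomycin, 10% FBS at 37 °C, 5% CO2; LDH release kit per manufacturer, test concentrations up to 100 µM.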
In data set [4] the test system is human topoisomerase 2alpha. Description: Selectivity ratio of IC50 for inhibition of human topoisomerase 2alpha to IC50 for inhibition of Staphylococcus aureus DNA gyrase. The class given is toxicity. As to conditions: read-out: Ratio IC50.
Data set [5] relates to Acinetobacter baumannii. The experiment in a line: Antibacterial activity against Acinetobacter baumannii ATCC 17978 assessed as inhibition of bacterial growth by CLSI protocol based broth microdilution assay. The class given is functional. A general note: Broth dilution looks for growth in wells or tubes with falling amounts of substance.
Data set [6] relates to Staphylococcus aureus. The experiment in a line: Antibacterial activity against methicillin-resistant Staphylococcus aureus ATCC 43300 harboring GyrB R144I mutant assessed as inhibition of bacterial growth by CLSI protocol based broth microdilution assay. The class given is functional. Summed up: (§1)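 Minimum inhibitory concentration by standard serial broth microdilution following CLSI guidelines. Medium was MHBII broth (22 g/L powder: beef extract, casein acid hydrolysate, starch), with MHBII agar (14 g agar per L broth). Where noted, assayed without and with efflux pump substrate phenylalanine-arginine β-naphthylamide (PAβN).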

A short description of data set [7]: Ratio of genotoxicity in CHO-K1 cells in presence of rat liver S9 fraction by invitro micronucleus test to MIC for vancomycin-resistant Staphylococcus aureus ATCC 700699. As to conditions: CHO-K1 cells with rat liver S9 fraction. The class given is toxicity, cell-based.
A short description of data set [8]: Genotoxicity in CHO-K1 cells upto 62 uM by in presence of rat liver S9 fraction invitro micronucleus test. The class given is subcellular, Cricetulus griseus. Conditions: chinese hamster.
In data set [9] the test system is Escherichia coli. Description: Antibacterial activity against Escherichia coli MG1655 harboring GyrB R136C mutant assessed as inhibition of bacterial growth in presence of efflux pump inhibitor PAbetaN by CLSI protocol based broth microdilution assay. The class given is functional. In short, it runs like this: as §1
Data set [10] is described as follows: Ratio of genotoxicity in CHO-K1 cells by invitro micronucleus test to MIC for Enterococcus faecalis ATCC 29212. The class given is toxicity, cell-based. Conditions: hamster.
In data set [11] the test system is human topoisomerase 2alpha. The experiment in a line: Selectivity ratio of IC50 for inhibition of human topoisomerase 2alpha to IC50 for inhibition of Staphylococcus aureus topoisomerase IV. The class given is toxicity. Conditions: read-out: Ratio IC50.
In data set [12] the test system is Staphylococcus aureus. Description: Antibacterial activity against methicillin-resistant Staphylococcus aureus ATCC 43300 harboring GyrB T173A mutant assessed as inhibition of bacterial growth by CLSI protocol based broth microdilution assay. The class given is functional. In short, it runs like this: as §1
In data set [13] the test system is Escherichia coli. The experiment in a line: Antibacterial activity against Escherichia coli ATCC 25922 assessed as inhibition of bacterial growth by CLSI protocol based broth microdilution assay. The class given is functional.
For data set [14], the system named is Staphylococcus aureus. Description: Antibacterial activity against vancomycin-resistant Staphylococcus aureus ATCC 700699 harboring GyrB […] mutant assessed as inhibition of bacterial growth by CLSI protocol based broth microdilution assay. The class given is functional. Summed up: as §1

The structures appear in SMILES notation. Values after ≈ are worked out from the molar mass of the structure shown.

A word on the IC50: it is the point on the concentration scale where inhibition reaches its midpoint. As usually defined, the MIC is the least concentration at which growth counts as inhibited. As to `Cc1[nH]c(C(=O)Nc2nc3c(OCc4ccsc4)cc(C(=O)O)cc3s2)c(Cl)c1Cl`, the Ratio in data set [1] was 2. Besides, the IC50 in data set [2] is 340 nM. The Activity entry in [3] and in data set [8] was “Non-Toxic” each time. Besides, the selectivity ratio was 450 in data set [4], 957 in data set [7], 495 in [10] and 54 in [11]. The MIC in data set [5] worked out at 1 µg/mL (≈ 2.07 µM); in data set [6], 0.25 µg/mL (≈ 0.518 µM); in [9], 2 µg/mL; in data set [12] it was 0.125 µg/mL (≈ 0.259 µM); in [13], 4 µg/mL (≈ 8.29 µM); in data set [14], 0.0625 µg/mL (≈ 0.13 µM).
